Reference: ChEMBL document CHEMBL1156154, “Heterocyclic fused pyridone carboxylic acid M(1) positive allosteric modulators” (Bioorg Med Chem Lett, 2010)
The source made the active and inactive calls. No cut-off for these calls is given here.

Experiments:
[1] = target: T1, Muscarinic acetylcholine receptor M1 (Homo sapiens) (UniProt P11229); experiment: Positive allosteric modulator activity at human muscarinic M1 receptor expressed in CHO cells assessed as effect on acetylcholine-induced intracellular calcium mobilization by FLIPR assay; assay type: functional, cell-based
T1 sequence (whole entry): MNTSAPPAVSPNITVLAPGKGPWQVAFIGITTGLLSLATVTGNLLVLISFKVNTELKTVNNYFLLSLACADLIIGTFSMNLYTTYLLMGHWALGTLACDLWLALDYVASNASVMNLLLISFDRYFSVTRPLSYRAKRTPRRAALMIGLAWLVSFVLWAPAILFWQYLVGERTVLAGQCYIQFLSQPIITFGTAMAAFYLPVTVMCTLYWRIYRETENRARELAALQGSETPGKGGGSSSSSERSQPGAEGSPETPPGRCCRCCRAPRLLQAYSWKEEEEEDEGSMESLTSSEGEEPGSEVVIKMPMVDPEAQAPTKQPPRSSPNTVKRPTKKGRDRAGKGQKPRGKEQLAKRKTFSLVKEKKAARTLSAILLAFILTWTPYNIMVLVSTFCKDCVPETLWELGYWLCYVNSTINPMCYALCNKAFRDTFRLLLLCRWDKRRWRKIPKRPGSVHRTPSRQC
Procedure, shortened: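 CHO cells expressing human M1 were run with an EC20 concentration of acetylcholine. Calcium mobilization was read on a FLIPR384. Potency is reported as the inflection point. Percent max is the compound plus EC20 ACh response relative to the maximal acetylcholine effect.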

[2] = target: T2, Muscarinic acetylcholine receptor M4 (Homo sapiens) (UniProt P08173); experiment: Positive allosteric modulator activity at human muscarinic M4 receptor expressed in CHO cells assessed as effect on acetylcholine-induced intracellular calcium mobilization by FLIPR assay; assay type: functional, cell-based
T2 sequence (whole entry): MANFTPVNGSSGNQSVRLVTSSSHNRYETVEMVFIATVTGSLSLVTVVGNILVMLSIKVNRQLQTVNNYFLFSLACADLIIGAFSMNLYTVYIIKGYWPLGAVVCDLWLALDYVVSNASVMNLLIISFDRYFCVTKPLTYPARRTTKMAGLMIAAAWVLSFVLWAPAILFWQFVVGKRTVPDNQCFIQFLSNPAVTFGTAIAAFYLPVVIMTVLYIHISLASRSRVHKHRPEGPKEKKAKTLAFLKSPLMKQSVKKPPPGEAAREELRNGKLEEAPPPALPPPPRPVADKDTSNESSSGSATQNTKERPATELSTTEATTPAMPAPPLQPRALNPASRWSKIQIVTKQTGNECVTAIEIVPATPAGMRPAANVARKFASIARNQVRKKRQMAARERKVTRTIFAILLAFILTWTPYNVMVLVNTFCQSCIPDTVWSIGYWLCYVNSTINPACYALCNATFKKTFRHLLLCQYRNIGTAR

Brain = experiment: Drug level in Sprague-Dawley rat brain at 10 mg/kg, po; assay type: ADME, organism-based; design: dose 10 mg/kg, route oral; details: in vivo, read-out: Drug uptake
[3] = Ratio of drug level in brain to plasma in Sprague-Dawley rat at 10 mg/kg, po; assay type: ADME, organism-based; design: dose 10 mg/kg, route oral
[4] = Plasma protein binding in human serum by equilibrium dialysis method
[5] = target: Muscarinic acetylcholine receptor M3 (Homo sapiens) (UniProt P20309); experiment: Positive allosteric modulator activity at human muscarinic M3 receptor expressed in CHO cells assessed as effect on acetylcholine-induced intracellular calcium mobilization by FLIPR assay; assay type: functional, cell-based
Sequence of Muscarinic acetylcholine receptor M3 (Homo sapiens) (P20309 whole entry, looked up): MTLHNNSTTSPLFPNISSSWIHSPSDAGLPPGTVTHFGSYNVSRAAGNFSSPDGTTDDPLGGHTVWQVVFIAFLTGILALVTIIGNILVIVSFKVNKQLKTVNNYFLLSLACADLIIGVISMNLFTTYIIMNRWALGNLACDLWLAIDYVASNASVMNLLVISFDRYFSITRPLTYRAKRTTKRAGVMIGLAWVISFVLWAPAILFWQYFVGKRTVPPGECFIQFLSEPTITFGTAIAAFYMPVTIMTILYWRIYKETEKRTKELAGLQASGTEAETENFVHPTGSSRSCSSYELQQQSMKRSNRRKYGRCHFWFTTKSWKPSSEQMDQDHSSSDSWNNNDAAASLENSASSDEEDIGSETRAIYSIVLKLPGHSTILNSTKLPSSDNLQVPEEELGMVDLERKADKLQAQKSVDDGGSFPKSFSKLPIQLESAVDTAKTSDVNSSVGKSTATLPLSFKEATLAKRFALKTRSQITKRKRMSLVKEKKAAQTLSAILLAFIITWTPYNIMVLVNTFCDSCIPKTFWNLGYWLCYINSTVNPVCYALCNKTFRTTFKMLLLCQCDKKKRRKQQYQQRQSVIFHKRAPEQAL

[6] = target: T3, Muscarinic acetylcholine receptor M2 (Homo sapiens) (UniProt P08172); experiment: Positive allosteric modulator activity at human muscarinic acetylcholine M2 receptor expressed in CHO cells assessed as effect on acetylcholine-induced intracellular calcium mobilization by FLIPR assay; assay type: functional, cell-based
T3 sequence (whole entry): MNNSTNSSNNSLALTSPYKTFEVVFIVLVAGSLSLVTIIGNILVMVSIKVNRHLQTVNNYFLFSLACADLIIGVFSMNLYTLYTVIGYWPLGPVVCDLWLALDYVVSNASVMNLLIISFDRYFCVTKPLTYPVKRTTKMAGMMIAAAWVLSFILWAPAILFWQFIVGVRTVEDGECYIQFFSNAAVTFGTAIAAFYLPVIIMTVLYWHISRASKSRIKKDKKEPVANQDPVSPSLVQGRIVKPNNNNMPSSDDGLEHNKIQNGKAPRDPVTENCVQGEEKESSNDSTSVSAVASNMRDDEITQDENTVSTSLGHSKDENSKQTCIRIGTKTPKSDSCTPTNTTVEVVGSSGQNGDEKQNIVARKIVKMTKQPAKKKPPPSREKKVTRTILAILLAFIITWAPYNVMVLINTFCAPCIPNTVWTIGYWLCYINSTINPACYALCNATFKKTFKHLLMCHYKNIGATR

Rattus norvegicus = experiment: Plasma concentration in Sprague-Dawley rat at 10 mg/kg, po; assay type: ADME, organism-based; design: dose 10 mg/kg, route oral; details: in vivo
Cerebrospinal fluid = experiment: Drug level in Sprague-Dawley rat CSF at 10 mg/kg, po; assay type: ADME, organism-based; design: dose 10 mg/kg, route oral; details: in vivo, read-out: Drug uptake
[7] = Ratio of drug level in CSF to fraction unbound in plasma in rat; assay type: ADME; details: in vivo
Procedure, shortened: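 Sprague–Dawley rats dosed orally at 10 mg/kg in 0.5% methocel. CSF level divided by unbound plasma level. Unbound fraction comes from rat plasma protein binding by equilibrium dialysis.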

[8] = Plasma protein binding in rat serum by equilibrium dialysis method
Mus musculus = species: Mus musculus; experiment: Effect on behavioral activity in mouse contextual fear conditioning model assessed as episodic memory; assay type: functional, organism-based
[9] = Ratio of drug level in CSF to fraction unbound in plasma in CF-1 mouse; assay type: ADME; details: in vivo
Procedure, shortened: (§1)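 CF-1 wild-type and P-gp knockout mice were dosed, and plasma and CSF were taken 30 min later. The CSF to unbound plasma ratio was then calculated.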

[10] = Ratio of drug level in CSF to fraction unbound in plasma in P-glycoprotein deficient mouse; assay type: ADME; details: in vivo; procedure, shortened: as §1
[11] = Bioavailability in rat at 10 mg/kg, po and 2 mg/kg, iv; assay type: ADME, organism-based; details: in vivo
Procedure, shortened: (§2)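 Rat pharmacokinetics, oral dosing at 10 mpk and intravenous dosing at 2 mpk. Bioavailability, half-life and clearance derived from these profiles.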

[12] = Half life in rat at 10 mg/kg, po and 2 mg/kg, iv; assay type: ADME, organism-based; details: in vivo; procedure, shortened: as §2
[13] = Clearance in rat at 10 mg/kg, po and 2 mg/kg, iv; assay type: ADME, organism-based; details: in vivo; procedure, shortened: as §2

Compound | IP [1] | Activity [2] | concentration (Brain) | Kp [3] | fraction unbound [4] | Activity [5] | Activity [6] | concentration (Rattus norvegicus) | concentration (Cerebrospinal fluid) | Ratio [7] | fraction unbound [8] | Activity (Mus musculus) | Ratio [9] | Ratio [10] | bioavailability [11] | half-life [12] | clearance [13]
Cn1cc(-c2ccc(Cn3cc(C(=O)O)c(=O)c4sccc43)nc2)cn1 | 0.34 µM | inactive | 159 nM | 0.02 | 0.279 | inactive | inactive | 9420 nM | 42 nM | 0.05 | 0.094 |  |  |  |  |  | 
O=C(O)c1cn(Cc2ccc(-n3cccn3)cc2)c2ccsc2c1=O | 0.52 µM | inactive | 316 nM | 0.07 | 0.14 | inactive | inactive | 4240 nM | 123 nM | 0.21 | 0.132 | inactive | 0.05 | 0.16 | 33% | 3.7 h | 6.8 mL/min/kg
Cc1ccn(-c2ccc(Cn3cc(C(=O)O)c(=O)c4ccncc43)cc2)n1 | 0.25 µM | inactive | 1200 nM | 0.15 | 0.125 | inactive | inactive | 78500 nM | 24 nM | 0.03 | 0.011 |  |  |  |  |  | 
